Data published in ChEMBL document CHEMBL1123290, “Synthesis, antimalarial activity, and quantitative structure-activity relationships of tebuquine and a series of related 5-[(7-chloro-4-quinolinyl)amino]-3-[(alkylamino)methyl] [1,1'-biphenyl]-2-ols and N omega-oxides” (1986).

Legend:
Type in all cases: functional
Mus musculus [1] = test: Antimalarial activity, administered as a single subcutaneous dose of 640 mg/kg, 72 hrs post infection measured as number of mice (Mus musculus) surviving at 60 days post infection
Method in brief: (§1)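 Mice were infected with a normal drug-sensitive Plasmodium berghei strain. At 72 h postinfection each received one subcutaneous dose of compound dissolved or suspended in peanut oil, in five-mouse groups per dose. The read-out was the number of mice alive at 60 days postinfection, which were scored as cured.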

Plasmodium berghei [2] = test: Change in mean survival time in control (average 6.2 days) versus treated mice (Mus musculus) after 80 mg/kg subcutaneous dose
Plasmodium berghei [3] = test: Change in mean survival time of Plasmodium berghei infected mice (Mus musculus) on 1.25 mg/kg subcutaneous dose
Mus musculus [4] = test: Antimalarial activity, administered as a single subcutaneous dose of 80 mg/kg, 72 hrs post infection measured as number of mice (Mus musculus) surviving at 60 days post infection; method in brief: as §1
Plasmodium berghei [5] = test: Change in mean survival time for control (average 6.2 days) versus treated mice (Mus musculus) after 40 mg/kg subcutaneous dose
Plasmodium berghei [6] = test: Difference in mean survival time of Plasmodium berghei infected mice (Mus musculus) after 10 mg/kg subcutaneous dose
Mus musculus [7] = test: Antimalarial activity, administered as a single subcutaneous dose of 40 mg/kg, 72 hrs post infection measured as number of mice (Mus musculus) surviving at 60 days post infection; method in brief: as §1
Plasmodium berghei [8] = test: Change in mean survival time for control (average 6.2 days) versus treated mice (Mus musculus) after 20 mg/kg subcutaneous dose
Plasmodium berghei [9] = test: Change in mean survival time for control (average 6.2 days) versus treated mice (Mus musculus) after 320 mg/kg subcutaneous dose
Plasmodium berghei [10] = test: (§2) Change in mean survival time for control (average 6.2 days) versus treated mice (Mus musculus) 72 hrs after […] subcutaneous dose
Plasmodium berghei [11] = test: Change in mean survival time of Plasmodium berghei infected mice (Mus musculus) after […] subcutaneous dose
Plasmodium berghei [12] = test: Antimalarial activity as 60-day survivors in Plasmodium berghei infected mice (Mus musculus) after single 160mg/kg subcutaneous dose 72 hr post infection; method in brief: as §1
Plasmodium berghei [13] = test: as §2; remark: listed apart in the source
Mus musculus [14] = test: Antimalarial activity of compound administered as a single subcutaneous dose of 10mg/kg, 72 hrs post infection measured as number of mice (Mus musculus) surviving at 60 days post infection; method in brief: as §1
Plasmodium berghei [15] = test: Change in mean survival time of Plasmodium berghei infected mice (Mus musculus) after 5 mg/kg subcutaneous dose
Plasmodium berghei [16] = test: Antimalarial activity as 60-day survivors in infected mice (Mus musculus) after single 20 mg/kg subcutaneous dose 72hr post infection; method in brief: as §1
Plasmodium berghei [17] = test: Antimalarial activity as 60-day survivors in infected mice (Mus musculus) after single 320mg/kg subcutaneous dose 72 hr post infection; method in brief: as §1
Plasmodium berghei [18] = test: Change in mean survival time for control (average 6.2 days) versus treated mice (Mus musculus) 72 hrs after 20 mg/kg subcutaneous dose
Plasmodium berghei [19] = test: Difference in mean survival time in mice (Mus musculus) (control = 6.2 days) after single 40mg/kg subcutaneous dose 72hr post infection
Plasmodium berghei [20] = test: Change in mean survival time for control (average 6.2 days) versus treated mice (Mus musculus) 72 hrs after 640 mg/kg subcutaneous dose
Plasmodium berghei [21] = test: Antimalarial activity in primary screen
Plasmodium berghei [22] = test: Change in mean survival time for control (average 6.2 days) versus treated mice (Mus musculus) 72 hrs after 5 mg/kg subcutaneous dose
Plasmodium berghei [23] = test: Change in mean survival time for control (average 6.2 days) versus treated mice (Mus musculus) 72 hrs after 10 mg/kg subcutaneous dose
Plasmodium berghei [24] = test: Change in mean survival time for control (average of 6.2 days) versus treated mice (Mus musculus) 72 hrs after 80 mg/kg subcutaneous dose
Plasmodium berghei [25] = test: Change in mean survival time for control (average 6.2 days) versus treated mice (Mus musculus) 72 hrs after 320 mg/kg subcutaneous dose
Plasmodium berghei [26] = test: Change in mean survival time for control (average 6.2 days) versus treated mice (Mus musculus) 72 hrs after 160 mg/kg subcutaneous dose
Plasmodium berghei [27] = test: Change in mean survival time for control (average 6.2 days) versus treated mice (Mus musculus) 72 hrs after […] subcutaneous dose
Mus musculus [28] = test: Delta MST, difference in mean survival time of the control mice (an average of 6.2 days) from the mean survival time of the treated mice after a single dose of (mg/kg sc) 1.25
Plasmodium berghei [29] = test: Change in mean survival time for control (average 6.2 days) versus treated mice (Mus musculus) after 160 mg/kg subcutaneous dose
Mus musculus [30] = test: Antimalarial activity of compound administered as a single subcutaneous dose of 5mg/kg, 72-h postinfection measured as number of mice (Mus musculus) surviving at 60 days postinfection; method in brief: as §1
Mus musculus [31] = test: Antimalarial activity of compound administered as a single subcutaneous dose of 40 mg/kg, 72-h postinfection measured as number of mice (Mus musculus) surviving at 60 days postinfection; method in brief: as §1

SMILES	No. of mice cured (Mus musculus [1])	Delta MST (Plasmodium berghei [3]) [days]	No. of mice cured (Mus musculus [4])	Delta MST (Plasmodium berghei [5]) [days]	Delta MST (Plasmodium berghei [6]) [days]	No. of mice cured (Mus musculus [7])	Delta MST (Plasmodium berghei [8]) [days]	Delta MST (Plasmodium berghei [10]) [days]	Delta MST (Plasmodium berghei [11]) [days]	No. of mice cured (Plasmodium berghei [12])	No. of mice cured (Mus musculus [14])	No. of mice cured (Plasmodium berghei [16])	No. of mice cured (Plasmodium berghei [17])	Delta MST (Plasmodium berghei [18]) [days]	Delta MST (Plasmodium berghei [19]) [days]	ED30 (Plasmodium berghei [21]) [mg/kg]	Delta MST (Plasmodium berghei [22]) [days]	Delta MST (Plasmodium berghei [25]) [days]	Delta MST (Plasmodium berghei [26]) [days]	Delta MST (Plasmodium berghei [27]) [days]	further results
CN(C)Cc1cc(Nc2cc[n+]([O-])c3cc(Cl)ccc23)cc(-c2ccc(Cl)cc2)c1O	1	0	3	26.3	17.8	3	27.8	0	5	5	1	3	3								Delta MST (Plasmodium berghei [2]): 21.9 days; Delta MST (Plasmodium berghei [9]): 17.9 days; Delta MST (Plasmodium berghei [13]): 20.7 days; Delta MST (Plasmodium berghei [15]): 17.6 days
CCN(CC)Cc1cc(Nc2ccnc3cc(Cl)ccc23)cc(-c2cccc(F)c2F)c1O	4		3			3		0.7		2	1	2	4	22.2	39.4	8.7	13.7	19.8	35.1	6.7	Delta MST (Plasmodium berghei [20]): 19.8 days; Delta MST (Plasmodium berghei [23]): 16.7 days; Delta MST (Plasmodium berghei [24]): 33.3 days
CCC(C)NCc1cc(Nc2cc[n+]([O-])c3cc(Cl)ccc23)cc(-c2ccc(Cl)cc2)c1O (stereo not drawn)	3	0	3	21.3	7.2	2	22.6		1.6	4		3	3								Delta MST (Plasmodium berghei [2]): 23.6 days; Delta MST (Plasmodium berghei [9]): 17.1 days; Delta MST (Mus musculus [28]): 0; Delta MST (Plasmodium berghei [15]): 3.6 days; Delta MST (Plasmodium berghei [29]): 14.6 days
CCN(CC)Cc1cc(Nc2ccnc3cc(Cl)ccc23)cc(-c2cccnc2)c1O	3		1			1		1.8		4	1	1	4	13.6	20.3	31	10.6	37.8	18.8	5.4	Delta MST (Plasmodium berghei [20]): 34.8 days; No. of mice cured (Mus musculus [30]): 1; Delta MST (Plasmodium berghei [23]): 8.6 days; Delta MST (Plasmodium berghei [24]): 19.6 days
CCN(CC)Cc1cc(Nc2cc[n+]([O-])c3cc(Cl)ccc23)cc(-c2ccc(Cl)cc2)c1O	5	0.7	5	36.9	14.2	4	20.9		1.3	5	2	3	5			9.2					Delta MST (Plasmodium berghei [15]): 5.7 days
CCC(C)NCc1cc(Nc2ccnc3cc(Cl)ccc23)cc(-c2ccc(Cl)cc2)c1O (stereo not drawn)			3					0.2				3	1	21	15		11	12.5	14.2	2	No. of mice cured (Mus musculus [31]): 4; Delta MST (Plasmodium berghei [23]): 23.6 days; Delta MST (Plasmodium berghei [24]): 14 days
CC(C)(C)NCc1cc(Nc2cc[n+]([O-])c3cc(Cl)ccc23)cc(-c2ccc(Cl)cc2)c1O	4	0	2	24.9	26.3	4	28.9		0.2	3	1	4	4								Delta MST (Plasmodium berghei [2]): 20.6 days; Delta MST (Plasmodium berghei [9]): 13.9 days; Delta MST (Mus musculus [28]): 0; No. of mice cured (Mus musculus [30]): 1; Delta MST (Plasmodium berghei [13]): 13.9 days; Delta MST (Plasmodium berghei [15]): 11.4 days; Delta MST (Plasmodium berghei [29]): 13.4 days
CCN(CC)Cc1cc(Nc2ccnc3cc(Cl)ccc23)cc(-c2cccc(F)c2)c1O	3		2			3		0.4		3		2	1	23.6	25.1	12.4	5.6	13.8	14.8	1.8	Delta MST (Plasmodium berghei [20]): 15.8 days; No. of mice cured (Mus musculus [30]): 1; Delta MST (Plasmodium berghei [23]): 23.2 days; Delta MST (Plasmodium berghei [24]): 12.8 days
CCN(CC)Cc1cc(Nc2cc[n+]([O-])c3cc(Cl)ccc23)cc(-c2ccc(C(F)(F)F)cc2)c1O	1	0.2	3	28.6	27.9	2	33.6		2.6	3	1	2	2			7.4					Delta MST (Plasmodium berghei [2]): 19.7 days; Delta MST (Plasmodium berghei [9]): 12.7 days; Delta MST (Plasmodium berghei [13]): 16.5 days; Delta MST (Plasmodium berghei [15]): 13.6 days; Delta MST (Plasmodium berghei [29]): 13.2 days
CCN(CC)Cc1cc(Nc2ccnc3cc(Cl)ccc23)cc(-c2ccc(C(F)(F)F)cc2)c1O	1		2			2		0			1	2		19.4	13	9.8	11	10.1	11.9	2	Delta MST (Plasmodium berghei [20]): 17 days; Delta MST (Plasmodium berghei [23]): 18.9 days; Delta MST (Plasmodium berghei [24]): 12 days
CC(C)(C)NCc1cc(Nc2ccnc3cc(Cl)ccc23)cc(-c2ccc(Cl)cc2)c1O [TEBUQUINE]			3			4		0.3		2	2	3	1	14.9	19.9		11.4	16.4	14.9	2.3	Delta MST (Plasmodium berghei [20]): 17.1 days; No. of mice cured (Mus musculus [30]): 1
